MrgX1 PAM: allosterically activates human MrgX1 receptor signaling; MrgX1-HEK293, Fluo-4 calcium flux, FDSS; hits give high values; AID 588675; Q96LB2; 0.63% of 310,000 active; B-score at 10 µM;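 active = plate-corrected calcium response at least 3 library SD above typical, normal starting fluorescence, not activating the receptor alone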;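 note: compound read alongside a low EC10 to EC30 dose of BAM8-22 agonist; peak minus trough fluorescence over baseline measured at the second addition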
Target sequence (Q96LB2 whole entry, looked up): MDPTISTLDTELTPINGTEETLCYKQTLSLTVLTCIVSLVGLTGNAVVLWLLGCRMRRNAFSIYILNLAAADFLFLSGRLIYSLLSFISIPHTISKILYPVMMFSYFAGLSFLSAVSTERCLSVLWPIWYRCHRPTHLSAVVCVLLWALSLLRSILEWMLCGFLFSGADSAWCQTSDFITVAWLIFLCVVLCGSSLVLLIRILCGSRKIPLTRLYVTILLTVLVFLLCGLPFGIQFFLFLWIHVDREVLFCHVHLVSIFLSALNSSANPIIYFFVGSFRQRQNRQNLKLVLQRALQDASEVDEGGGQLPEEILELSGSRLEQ
MrgX1 antagonist: human MrgX1 receptor antagonism, primary screen | Q96LB2 | MRGX1-HEK293 calcium flux, Fluo-4, BAM8-22 antagonism; hits give low values | B-score at 10 µM | 1.3% of 310,000 active | AID 588676;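 active = calcium-response B-score plate-corrected more than 3 library SD below zero, starting fluorescence within 5 deviations, no agonist response on first addition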;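 note: peak minus trough fluorescence over baseline after final BAM8-22 challenge near maximal dose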
RGS4 block: inhibitors of human RGS4; P49798; HEK293 M3R/RGS4 inducible, Fluo-4 calcium flux; hits give high values; triggered by carbachol at its EC20; B-score at 10 µM; 0.45% of 310,000 active;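 active = B-score, a plate-corrected calcium signal, over three deviations above library mean, with baseline fluorescence within five deviations of library mean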;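 note: RGS4 expression induced by doxycycline in cells with stable M3 receptor; B-score is computed from the integrated fluorescence ratio over baseline after carbachol; higher B-score means a larger calcium signal and so more RGS4 inhibition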
Target sequence (P49798 whole entry, looked up): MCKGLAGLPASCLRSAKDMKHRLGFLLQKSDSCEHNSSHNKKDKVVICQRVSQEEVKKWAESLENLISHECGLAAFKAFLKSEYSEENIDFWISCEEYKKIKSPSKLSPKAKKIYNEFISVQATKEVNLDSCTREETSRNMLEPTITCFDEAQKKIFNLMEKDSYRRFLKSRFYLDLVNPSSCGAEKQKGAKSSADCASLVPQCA
MrgX1 ag: agonists of human MrgX1 receptor; AID 588627; 0.44% of 310,000 active; MrgX1-HEK293 cells, Fluo-4 calcium fluorescence, agonist mode; hits give high values; B-score at 10 µM;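 active = calcium response B-score plate-corrected fluorescence ratio at least 3 library SD, with starting fluorescence B-score inside 5 SD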
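Assay system: MrgX1-expressing HEK293 cells / Amount: fifteen thousand cells per well / Doses: test compound in the initial addition of three / Timing: cells plated overnight, dye loaded 0.5 h 37 °C, 0.5 h room temperature / Technique: kinetic calcium dye fluorescence, Fluo-4 NW / Control set: positive and negative controls per plate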
RGS4 act: RGS4 potentiation or activation. 0.92% of 310,000 active. B-score at 10 µM. HEK293 M3R/inducible RGS4, carbachol calcium flux Fluo4; hits give low values;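 active = B-score of the integrated calcium signal more than 4 SD below the library mean, with starting fluorescence not abnormally high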;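 note: negative B-score means reduced calcium response which marks RGS4 activation or potentiation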
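Material: Inducible-RGS4 HEK293 cells carrying M3 receptor; also added: carbachol at ECmax as muscarinic agonist stimulus; incubation: compound preincubation 20 min at room temperature before agonist; signal: Fluo4-AM (2 µM) calcium-flux fluorescence, kinetic read; measure: integrated calcium ratio converted to B score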
Of the large screens only hits and unclear results are named; the others gave an inactive call. A selection: hits, their analogues and other compounds. The true share with any hit is near 3.5%.

Cc1nn(-c2ccccc2)c(C)c1/C=N/NC(=O)c1cc(-c2ccc(Cl)s2)[nH]n1	RGS4 act -7.8
O=C(NNC1=C(C(=O)C(F)(F)F)CCC1)c1ccccc1O	none
O=[N+]([O-])c1ccccc1S(=O)(=O)Nc1ccc2c(c1)OCCO2	none
CC(C)(C)C(=O)Nc1ccc(S(=O)(=O)Nc2ccccn2)cc1	none
Cn1sccc1=O	none (no result: RGS4 block, RGS4 act)
COc1ccc(CC(=O)Nc2cccc(/C(C)=N/NC(=O)C3(C)CC3(Br)Br)c2)cc1 (configuration not stated)	RGS4 act -9.35
CCCn1c(=O)c(C(=O)NCCc2ccccc2)c(O)c2ccccc21	none
CN(C)CC/C=C1/c2cc(F)ccc2Sc2ccc(Cl)cc21	RGS4 act -10
CC(COc1ccccc1)N1CCC(CO)(Cc2ccccc2)CC1 (configuration not stated)	none
C=CCn1c(-c2c(C)nc3cc(C)ccn23)n[nH]c1=S	MrgX1 antagonist -5.9
CCOC(=O)C1CCCN(C(c2ccccn2)c2c(C)[nH]c3ccccc23)C1 (configuration not stated)	RGS4 act -8.4
COc1cc(/C=C2\C(=N)N3N=C(C)SC3=NC2=O)cc(Cl)c1OCCOc1ccc(NC(C)=O)cc1	MrgX1 PAM 7.6
COc1ccccc1NS(=O)(=O)c1cccc(C(=O)N/N=C/c2ccc(C)o2)c1	MrgX1 PAM 18
COc1cc(Cl)cc2c1Sc1ccccc1/C2=C/CCN(C)C	RGS4 act -7.08
O=C(OCc1ccc(Br)cc1)c1cccc(S(=O)(=O)N2CCCC2)c1	none
Cc1ccccc1-c1nc2cc(NC(=O)C3CC3)ccc2o1	none
Cc1nn(Cc2c(Cl)cccc2Cl)c(C)c1NC(=O)CCCn1nc(C)c([N+](=O)[O-])c1C	MrgX1 antagonist -4.54
COc1ccc(/C=N/OCC(=O)N2CCCC2)c(OC)c1	none
O=C(O)c1ccccc1/C=N/Nc1nc(N2CCCCC2)nc(N2CCCCC2)n1	MrgX1 antagonist -6.58
Cc1ccc(-c2nc(=S)c3c(n2CC2CCCO2)CC(C)(C)OC3)cc1 (configuration not stated)	none
COc1cc(/C=C2\C(=N)N3N=C(C(C)C)SC3=NC2=O)ccc1OCCOc1ccc(NC(C)=O)cc1	MrgX1 PAM 14
CCOC(=O)Cc1cnc(NC(=O)CSc2nc(C(C)C)cc(=O)[nH]2)s1	none
CCOC(=O)C1=C(COC(=O)/C=C/c2ccccc2F)NC(=O)NC1C (configuration not stated)	none
NS(=O)(=O)c1ccc(N2N=C(c3ccccc3)CC2c2cccc(F)c2)cc1 (configuration not stated)	none
O=C(O)CCCCCN1C(=O)/C(=C\c2ccncc2)SC1=S	MrgX1 ag 34
Cc1cc(C(=O)N2CCN(C(c3ccccc3)c3ccccc3)CC2)no1	none
NNC(=O)c1oc2nc(-c3cccs3)cc(-c3ccco3)c2c1N	RGS4 act -9.7
O=C(C(=O)N1CCCC1)c1c(-c2ccccc2)[nH]c2ccccc12	none
COc1ccc(/C=C(\NC(=O)c2cccs2)C(=O)Nc2cccc3ccccc23)cc1OC	MrgX1 ag 28
Cc1ccc(/C=C2\C(=N)N3N=C(CC(=O)N4CCCCC4)SC3=NC2=O)cc1	none
COc1ccc(-n2c(CCc3ccccc3)nnc2SCC(=O)c2ccccc2)cc1	none
COc1cccc(CNc2nc(-c3cccnc3)nc3ccccc23)c1	none
Cc1nn(CC(=O)NCc2ccco2)c(C)c1[N+](=O)[O-]	none
Cc1c(CCC(=O)N2CCC[C@H]2C(=O)O)c(=O)oc2c(C)c3oc4c(c3cc12)CCCC4	MrgX1 PAM 7.2
CC(=O)N1CCc2c(sc3c2c(=O)n(Cc2ccccc2)c(=O)n3CC(=O)NCC2CCCO2)C1 (configuration not stated)	none
CCC(=NC(C)c1ccccc1)c1c(O)n(C)c(=O)n(C)c1=O (configuration not stated)	MrgX1 antagonist -7.4
COc1cc(Br)c(CCNC(=O)c2ccco2)cc1OC	none
O=C(c1cc(COc2ccc(F)cc2Cl)on1)N1CC[C@@H]2CCCC[C@H]2C1	none
CC1CCCC(NS(=O)(=O)c2cccc3nsnc23)C1C (configuration not stated)	none
CCN(CC)CCCCN1c2ccccc2Sc2ccccc21	RGS4 act -7.24
O=C(Nc1ccccc1Cc1ccccc1)c1oc2ccccc2c1COc1ccccc1	MrgX1 antagonist -5.5
Cc1cc[n+](CC[n+]2ccc(C)cc2)cc1	none
N#C/C(=C/c1ccc(N2CCCCC2)o1)C(=O)Nc1ccc2ccccc2c1	none (no result: MrgX1 PAM, MrgX1 antagonist, MrgX1 ag)
O=C1Nc2ccccc2C1=Nc1cccc([N+](=O)[O-])c1	none
CCOc1ccc(N(CC(=O)NCCc2ccccc2)C(=O)CCC(=O)Nc2cc(C)ccn2)cc1	none
Cc1[nH]c2ccccc2c1NC(=O)CN1CCN(C(=O)c2ccco2)CC1	none
Cc1oc(-c2ccc(Cl)cc2)nc1CS(=O)CC(=O)NCc1ccc2c(c1)OCO2 (configuration not stated)	MrgX1 antagonist -4.9
CCCN(CC(=O)Nc1ccccc1OC)C(=O)c1cccc(S(=O)(=O)NCc2ccccc2)c1	MrgX1 antagonist -6.07
CC(C)NC(=O)c1c(CSc2ccccc2)noc1C(=O)NCc1ccccc1	none
CC(c1nnc(SCC(=O)Nc2cc([N+](=O)[O-])ccc2F)n1Cc1ccccc1)N(C)C (configuration not stated)	none
CCCCCCn1nc(C(=O)OCC(=O)c2c(N)n(C)c(=O)n(C)c2=O)c2ccccc2c1=O	RGS4 act -8.72
Cc1ccc(C)c(N(C(=O)c2snc(C(N)=O)c2N)C(C(=O)NCC2CCCO2)c2cccs2)c1 (configuration not stated)	none
COc1cccc(Oc2cc(NN3CCCCC3)c([N+](=O)[O-])cc2[N+](=O)[O-])c1OC	RGS4 act -9.1
CCc1ccc(N(C(=O)c2csnn2)C(C(=O)NC(C)(C)CC)c2ccccn2)cc1 (configuration not stated)	none
Cc1ccc(-c2c[n+](CC(=O)N3c4ccccc4Sc4ccccc43)c3n2CCC3)cc1	RGS4 act -8.9
Cc1ccc(NC(=O)c2ccc(NS(=O)(=O)c3cccc4cccnc34)cc2)cc1	none
Cc1c(Cl)cccc1NC(=O)COC(=O)c1c2c(nc3ccccc13)CCN(Cc1ccccc1)C2	none
Brc1ccc(-c2ccc(/C=N/Nc3nc(N4CCOCC4)nc(N4CCOCC4)n3)o2)cc1	none
Cc1cccc(C(=O)Nc2ccc(C(=O)/C=C/c3ccncc3)cc2)c1	MrgX1 PAM 10.6

Compound activity as filed in PubChem.
